Data published in paper PMC10250156 (Molecular Metabolism, 2023).
Blank lines part the entries; values can stand above or below the compound they belong to.

What was measured:
[1] = Light exposure experiment: zeaxanthin metabolites in eye and liver by HPLC; type: in vivo; conditions: albino Isx^−/−/Bco2^−/− mice, 250 mg/kg zeaxanthin, 4 weeks
Outline: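 Albino mice were fed the 250 mg/kg or control diet for 4 weeks after weaning. Three groups were used: 24 h/day darkness (DC), a 12/12 h light/dark cycle (L/DC), or L/DC plus twice-weekly light stress from week 2 (LS). For light stress, mice were dark-adapted overnight, pupils were dilated with 1% tropicamide, and mice received 85,000 lux white light for 2 min. Whole eye and liver carotenoids were then quantified by HPLC.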

[2] = type: in vivo, mice
Outline: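 Male and female mice were fed vitamin A-free diets for 4 weeks from weaning; the WT cohort received the 250 mg/kg diet. Tissues were weighed and snap-frozen at -80 °C. Carotenoids were extracted under dim red light from about 25 mg of intestinal segments, liver or eWAT, 100 uL serum, or one whole eye. Analysis was normal-phase silica HPLC with diode-array detection. Data are means ± SD, n=5 (eWAT: 3 females, 2 males); two-way ANOVA.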

[3] = test system: albino Isx^−/−/Bco2^−/− mice; test: Optical coherence tomography; type: in vivo; conditions: 250 mg/kg versus 0 mg/kg, 4 weeks
[4] = test system: albino Isx^−/−/Bco2^−/− mice; test: Electroretinography; type: in vivo; conditions: 250 mg/kg versus 0 mg/kg, 4 weeks
[5] = test system: albino Isx^−/−/Bco2^−/− mice; test: Skin colour phenotype of supplemented albino mice; type: in vivo; conditions: 250 mg/kg zeaxanthin, 4 weeks, hypercarotenemia
Outline: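 Albino mice were fed a vitamin A-free diet containing 250 mg/kg zeaxanthin or no zeaxanthin (control) for 4 weeks, starting immediately after weaning. Skin colour of the ears, eyelids and nostrils was inspected and photographed.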

[6] = HPLC analysis of zeaxanthin content in fecal matter during dietary intervention; type: in vivo, mice; conditions: 50 mg/kg zeaxanthin supplementation, 28 days
Outline: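 Mice were fed vitamin A-free diets starting at weaning. Feces were collected on days 0, 1, 2, 4, 7, 14, 21 and 28 of the 28-day intervention. Carotenoids were extracted from about 25 mg feces under dim red light (<600 nm). Zeaxanthin was quantified by HPLC.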

[7] = Food intake and liver weight during zeaxanthin dietary intervention; type: in vivo; conditions: Bco2^−/− and Isx^−/−/Bco2^−/− mice, 0, 50, 250 mg/kg diet
Outline: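 Male and female mice were placed on vitamin A-free diets after weaning at 4 weeks old, for 4 weeks. Zeaxanthin was given as water-soluble beadlets incorporated into the diet. Fresh diet was given weekly, and body weight was recorded then. Food consumption was the leftover food per cage divided by the number of mice in the cage. At study end, mice were anaesthetised and livers dissected and weighed.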

[8] = Chiral HPLC analysis of zeaxanthin stereoisomers in tissues; type: in vivo; conditions: Isx^−/−/Bco2^−/− mice on 250 mg/kg 3R,3′R-zeaxanthin diet

concentration in the eyes of L/DC and LS groups compared to DC group [1]: increased
SMILES: CC1=CC(=O)CC(C)(C)C1/C=C/C(C)=C/C=C/C(C)=C/C=C/C=C(C)/C=C/C=C(C)/C=C/C1C(C)=CC(=O)CC1(C)C (centres unmarked) [oxidized zeaxanthin, ε,ε-carotene 3, 3′-dione]

total zeaxanthin in eWAT, Isx^−/−/Bco2^−/− versus Bco2^−/− mice ([2]; 50 mg/kg or 250 mg/kg diet, 4 weeks): significantly higher amounts
concentration of carotenoids in eWAT and eyes compared with kidney and serum ([2]; 50 mg/kg zeaxanthin, Bco2^−/− and Isx^−/−/Bco2^−/− mice): two-fold higher
amount of zeaxanthin in jejunum relative to other parts of the intestine ([2]; WT mice, 250 mg/kg diet, 4 weeks, major metabolite parent compound): highest amount
ERG responses under photopic and scotopic conditions [4]: normal responses
skin phenotype (ears, eyelids, nostrils) [5]: yellow skin color phenotype
total zeaxanthin or its oxidized form in liver between light treatment groups [1]: no light-dependent increase
ocular levels between different light groups ([1]; DC, L/DC, LS): remained relatively constant
fecal zeaxanthin excretion, Isx^−/−/Bco2^−/− versus Bco2^−/− mice [6]: excreted less zeaxanthin
effect on food intake [7]: did not affect food intake
SMILES: CC1=C(/C=C/C(C)=C/C=C/C(C)=C/C=C/C=C(C)/C=C/C=C(C)/C=C/C2=C(C)C[C@@H](O)CC2(C)C)C(C)(C)C[C@H](O)C1 [zeaxanthin, 3R,3′R-zeaxanthin]
form of zeaxanthin detectable in liver ([2]; 50 mg zeaxanthin diet, Bco2^−/− and Isx^−/−/Bco2^−/− mice, 4 weeks): only the oxidized form of zeaxanthin became detectable
OCT: retinal morphology, supplemented versus non-supplemented mice [3]: no differences in the stratification of the retinal layers
liver weight between dietary groups ([7]; 4 weeks): no significant difference in liver weight

SMILES: CC1=C(/C=C/C(C)=C/C=C/C(C)=C/C=C/C=C(C)/C=C/C=C(C)/C=C/C2=C(C)C[C@H](O)CC2(C)C)C(C)(C)C[C@H](O)C1 [3R, 3′S-zeaxanthin]
presence in the eyes by chiral HPLC [8]: no peak with a retention time of 3R, 3′S-zeaxanthin was detected
